Experimental data from ChEMBL document CHEMBL1122046, “Quaternary heterocyclylamino beta-lactams: a generic alternative to the classical acylamino side chain” (1982).
≈ marks a conversion by molar mass, not a printed value.

How the values were obtained:
Enterobacter cloacae [1] = assay: Minimum inhibitory concentration against aerobic organism Enterobacter cloacae strain 2646; format: functional; details: Enterobacter cloacae; read-out: MIC
Summary of the method: (§1)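 Agar-dilution MIC in µg/mL against aerobic bacterial strains on tryptocase soy agar, with inoculum applied as spots. Most series used 10^5 cfu per spot, and a later series used 10^4 cfu per spot. In some tables, footnoted strains were instead tested on Mueller-Hinton or nutrient agar. β-Lactamase-producing strains are flagged.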

Proteus vulgaris = assay: Minimum inhibitory concentration against aerobic organism Proteus vulgaris strain 2829; format: functional; details: Proteus vulgaris; read-out: MIC; summary of the method: as §1
Pseudomonas aeruginosa [2] = assay: Minimum inhibitory concentration against aerobic organism Pseudomonas aeruginosa strain 2835; format: functional; summary of the method: as §1
Klebsiella pneumoniae [3] = assay: Minimum inhibitory concentration against aerobic organism Klebsiella pneumoniae strain 4005; format: functional; summary of the method: as §1
Morganella morganii [4] = assay: Minimum inhibitory concentration against aerobic organism Morganella morganii strain 2833; format: functional; details: Morganella morganii; read-out: MIC; summary of the method: as §1
Proteus mirabilis = assay: Minimum inhibitory concentration against aerobic organism Proteus mirabilis strain 2830; format: functional; details: Proteus mirabilis; read-out: MIC; summary of the method: as §1
Salmonella [5] = assay: Minimum inhibitory concentration against aerobic organism Salmonella strain 3860
Staphylococcus aureus [6] = assay: Minimum inhibitory concentration against aerobic organism Staphylococcus aureus strain 2868; format: functional; details: Staphylococcus aureus; read-out: MIC; summary of the method: as §1
Escherichia coli = assay: MIC against aerobic organism Escherichia coli strain 2891; format: functional; details: Escherichia coli; read-out: MIC; summary of the method: as §1
Staphylococcus aureus [7] = assay: Minimum inhibitory concentration against aerobic organism Staphylococcus aureus strain 2865; format: functional; summary of the method: as §1
Enterococcus faecalis [8] = assay: Minimum inhibitory concentration against aerobic organism Streptococcus faecalis strain 2864; format: functional; summary of the method: as §1
Klebsiella aerogenes = assay: Minimum inhibitory concentration against aerobic organism Enterobacter aerogenes strain 2828; format: functional; summary of the method: as §1
Morganella morganii [9] = assay: Disk zone diameter (25 ug/disk) against aerobic organism Morganella morganii strain 2834
Klebsiella = assay: Inhibition zone diameter against aerobic organism Klebsiella species strain 2921
Staphylococcus aureus [10] = assay: Inhibition zone diameter against aerobic organism Staphylococcus aureus strain 2314
Salmonella [11] = assay: Inhibition zone diameter against aerobic organism Salmonella strain 826
Serratia marcescens = assay: Inhibition zone diameter against aerobic organism Serratia marcescenes strain 2855
Pseudomonas aeruginosa [12] = assay: Inhibition zone diameter against aerobic organism Pseudomonas aeruginosa strain 3350
Streptococcus pyogenes [13] = assay: Inhibition zone diameter against aerobic organism Streptococcus pyogenes strain 2874
Staphylococcus aureus [14] = assay: Inhibition zone diameter against aerobic organism Staphylococcus aureus strain 2314; remark: listed apart in the source
Shigella = assay: Minimum inhibitory concentration against aerobic organism Shigella species strain 2880; format: functional; details: Shigella; read-out: MIC; summary of the method: as §1
[15] = Minimum inhibitory concentration against aerobic organism Salmonella schottmuelleri strain 2837; format: functional; details: Salmonella; read-out: MIC; summary of the method: as §1
Streptococcus pyogenes [16] = assay: Minimum inhibitory concentration against aerobic organism Streptococcus pyogenes strain 3124; format: functional; details: Streptococcus pyogenes; read-out: MIC; summary of the method: as §1
Klebsiella pneumoniae [17] = assay: Minimum inhibitory concentration against aerobic organism Klebsiella pneumoniae strain 2882; format: functional; details: Klebsiella pneumoniae; read-out: MIC; summary of the method: as §1
Enterococcus faecalis [18] = assay: Minimum inhibitory concentration against aerobic organism Streptococcus faecalis strain 2864
Salmonella [19] = assay: Minimum inhibitory concentration against aerobic organism Salmonella strain 3860; format: functional; summary of the method: as §1
Enterococcus faecalis [20] = assay: Minimum inhibitory concentration against aerobic organisms Streptococcus faecalis strain 2864; format: functional; summary of the method: as §1
Enterobacter cloacae [21] = assay: Minimum inhibitory concentration against aerobic organism Enterobacter cloacae 2646; format: functional; summary of the method: as §1

Row | MIC (Proteus vulgaris) | MIC (Pseudomonas aeruginosa [2]) | MIC (Klebsiella pneumoniae [3]) | MIC (Morganella morganii [4]) | MIC (Proteus mirabilis) | MIC (Staphylococcus aureus [6]) | MIC (Escherichia coli) | MIC (Staphylococcus aureus [7]) | MIC (Klebsiella aerogenes) | Compound | zone diameter (Morganella morganii [9]) | zone diameter (Klebsiella) | zone diameter (Salmonella [11]) | zone diameter (Serratia marcescens) | zone diameter (Pseudomonas aeruginosa [12]) | zone diameter (Streptococcus pyogenes [13]) | also measured
1 |  |  |  |  |  | > 100 µg/mL | 50 µg/mL (≈ 163 µM) |  |  | C[n+]1ccc(NC2C(=O)N3C2SC(C)(C)[C@@H]3C(=O)[O-])cc1 (stereo partly drawn) |  |  |  |  |  |  | MIC (Enterobacter cloacae [1]): > 100 µg/mL; MIC (Shigella): 12.5 µg/mL (≈ 40.7 µM); MIC [15]: 0.78 µg/mL (≈ 2.54 µM); MIC (Streptococcus pyogenes [16]): 1.56 µg/mL (≈ 5.08 µM); MIC (Klebsiella pneumoniae [17]): 100 µg/mL (≈ 325 µM); MIC (Enterococcus faecalis [18]): > 100 µg/mL
2 | 0.5 µg/mL (≈ 1.54 µM) | > 128 µg/mL | 16 µg/mL (≈ 49.2 µM) | > 128 µg/mL | > 128 µg/mL | > 100 µg/mL | 12.5 µg/mL (≈ 38.4 µM) | 8 µg/mL (≈ 24.6 µM) | 64 µg/mL (≈ 197 µM) | CC1(C)S[C@@H]2[C@H](NC=[N+]3CCCCCC3)C(=O)N2[C@H]1C(=O)[O-] |  |  |  |  |  |  | MIC (Shigella): 12.5 µg/mL (≈ 38.4 µM); MIC (Salmonella [19]): 0.125 µg/mL (≈ 0.384 µM); MIC [15]: 12.5 µg/mL (≈ 38.4 µM); MIC (Klebsiella pneumoniae [17]): 100 µg/mL (≈ 307 µM); MIC (Enterococcus faecalis [8]): > 100 µg/mL
3 | 128 µg/mL (≈ 323 µM) | > 128 µg/mL | 0.25 µg/mL (≈ 0.631 µM) | > 128 µg/mL | 32 µg/mL (≈ 80.7 µM) | 0.06 µg/mL (≈ 0.151 µM) | > 128 µg/mL | 0.015 µg/mL (≈ 0.0378 µM) | 32 µg/mL (≈ 80.7 µM) | CC(=O)OCC1=C(C(=O)O)N2C(=O)[C@@H](NC(=O)Cc3cccs3)[C@H]2SC1 [CEPHALOTHIN] |  |  |  |  |  |  | MIC (Enterococcus faecalis [20]): 8 µg/mL (≈ 20.2 µM); MIC (Enterobacter cloacae [21]): > 128 µg/mL; MIC (Salmonella [19]): 2 µg/mL (≈ 5.04 µM)

The remaining lines, values behind:

Row | Compound | MIC (Proteus vulgaris) | MIC (Pseudomonas aeruginosa [2]) | MIC (Klebsiella pneumoniae [3]) | MIC (Morganella morganii [4]) | MIC (Proteus mirabilis) | MIC (Staphylococcus aureus [6]) | MIC (Escherichia coli) | MIC (Staphylococcus aureus [7]) | MIC (Klebsiella aerogenes) | zone diameter (Morganella morganii [9]) | zone diameter (Klebsiella) | zone diameter (Salmonella [11]) | zone diameter (Serratia marcescens) | zone diameter (Pseudomonas aeruginosa [12]) | zone diameter (Streptococcus pyogenes [13]) | also measured
4 | Cc1nnc(SCC2=C(C(=O)[O-])N3C(=O)[C@@H](Nc4cc[n+](Cc5ccccc5)cc4)[C@H]3SC2)s1 | 0.25 µg/mL (≈ 0.489 µM) | > 128 µg/mL | 16 µg/mL (≈ 31.3 µM) | 128 µg/mL (≈ 250 µM) | 128 µg/mL (≈ 250 µM) | 2 µg/mL (≈ 3.91 µM) | < 0.06 µg/mL | 0.25 µg/mL (≈ 0.489 µM) | 16 µg/mL (≈ 31.3 µM) |  |  |  |  |  |  | MIC (Enterobacter cloacae [1]): 0.125 µg/mL (≈ 0.244 µM); MIC (Salmonella [5]): 0.125 µg/mL (≈ 0.244 µM); MIC (Enterococcus faecalis [8]): 64 µg/mL (≈ 125 µM)
5 | CC(=O)NCCSC1=C(C(=O)O)N2C(=O)[C@H](C(C)O)[C@H]2C1 (stereo partly drawn) |  |  |  |  |  |  |  |  |  | 28.5 mm | 28 mm | 30.5 mm | 28 mm | 10 mm | 37 mm | zone diameter (Staphylococcus aureus [10]): 39 mm
6 | CC(O)[C@H]1C(=O)N2C(C(=O)[O-])=C(SCCNc3cc[n+](C)cc3)C[C@H]12 (stereo partly drawn) |  |  |  |  |  |  |  |  |  | 26 mm | 27 mm | 28 mm | 26.5 mm | 24.5 mm | 37.5 mm | zone diameter (Staphylococcus aureus [14]): 42 mm
7 | CC(O)[C@H]1C(=O)N2C(C(=O)O)=C(SCCNC3=NCCC3)C[C@H]12 (stereo partly drawn) |  |  |  |  |  |  |  |  |  |  | 24 mm | 28 mm | 25.5 mm | 25.5 mm | 40 mm | zone diameter (Staphylococcus aureus [14]): 38 mm
8 | CC(O)[C@H]1C(=O)N2C(C(=O)[O-])=C(SCCNc3cc[n+](Cc4ccccc4)cc3)C[C@H]12 (stereo partly drawn) |  |  |  |  |  |  |  |  |  | 26.5 mm | 24 mm | 26 mm | 25 mm | 11.2 mm | 35.2 mm | zone diameter (Staphylococcus aureus [10]): 36 mm
